# Shown are actives, neighbours in structure and some others; about 3.5% of the full set was active somewhere.
# MrgX1 allo act: human MrgX1 positive allosteric modulation, primary screen; Q96LB2; MrgX1-HEK293, Fluo-4 calcium flux, FDSS; stronger effect = higher value; B-score at 10 µM; 310,000 compounds, 0.63% hits;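 active = plate-corrected calcium response at least 3 library SD above typical, normal starting fluorescence, not activating the receptor alone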;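 note: compound read alongside a low EC10 to EC30 dose of BAM8-22 agonist; peak minus trough fluorescence over baseline measured at the second addition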
# Target sequence (Q96LB2 whole entry, looked up): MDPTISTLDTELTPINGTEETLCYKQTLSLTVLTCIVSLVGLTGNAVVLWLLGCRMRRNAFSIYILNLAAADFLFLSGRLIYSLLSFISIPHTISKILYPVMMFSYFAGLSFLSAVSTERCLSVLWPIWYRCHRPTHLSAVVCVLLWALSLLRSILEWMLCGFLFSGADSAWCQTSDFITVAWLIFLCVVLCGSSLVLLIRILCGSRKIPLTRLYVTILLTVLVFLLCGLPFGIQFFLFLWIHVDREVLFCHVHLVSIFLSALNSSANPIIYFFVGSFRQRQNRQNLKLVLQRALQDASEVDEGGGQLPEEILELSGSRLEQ
# RGS4 pot: potentiators or activators of RGS4. HEK293 M3R/inducible RGS4, carbachol calcium flux Fluo4; stronger effect = lower value. B-score at 10 µM. 310,000 compounds, 0.92% hits;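 active = B-score of the integrated calcium signal more than 4 SD below the library mean, with starting fluorescence not abnormally high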;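 note: negative B-score means reduced calcium response which marks RGS4 activation or potentiation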
#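 Assay system: HEK293 FlpIn-TREx cells, stable M3R, doxycycline-inducible RGS4 / Probe or stimulus: carbachol, ECmax concentration / Times: overnight RGS4 induction, 30 min dye load 37 °C, 20 min compound RT / Signal: kinetic calcium fluorescence imaging with Fluo4-AM dye, 2 µM / Measure: Agonist-evoked peak-minus-minimum fluorescence over baseline, integrated ratio, B score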
# MrgX1 ag: human MrgX1 receptor agonism, primary screen; Q96LB2; MrgX1-HEK293 cells, Fluo-4 calcium fluorescence, agonist mode; stronger effect = higher value; B-score at 10 µM; 310,000 compounds, 0.44% hits; AID 588627;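 active = calcium response B-score plate-corrected fluorescence ratio at least 3 library SD, with starting fluorescence B-score inside 5 SD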
#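 Test system: HEK293 cells stably expressing human MrgX1 receptor; amount: 15,000 cells per well; doses: compound delivered in addition one of three; times: overnight plating before 1 h dye loading; detection: Fluo-4 NW calcium-flux fluorescence, kinetic read; read-out basis: B-scored fluorescence response ratio; controls: positive and negative controls per plate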
# RGS4 inh: human RGS4 inhibition; B-score at 10 µM; AID 463165; 310,000 compounds, 0.45% hits; P49798; HEK293 M3R/RGS4 inducible, Fluo-4 calcium flux; stronger effect = higher value; triggered by carbachol at its EC20;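 active = B-score, a plate-corrected calcium signal, over three deviations above library mean, with baseline fluorescence within five deviations of library mean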;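 note: RGS4 expression induced by doxycycline in cells with stable M3 receptor; B-score is computed from the integrated fluorescence ratio over baseline after carbachol; higher B-score means a larger calcium signal and so more RGS4 inhibition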
# Target sequence (P49798 whole entry, looked up): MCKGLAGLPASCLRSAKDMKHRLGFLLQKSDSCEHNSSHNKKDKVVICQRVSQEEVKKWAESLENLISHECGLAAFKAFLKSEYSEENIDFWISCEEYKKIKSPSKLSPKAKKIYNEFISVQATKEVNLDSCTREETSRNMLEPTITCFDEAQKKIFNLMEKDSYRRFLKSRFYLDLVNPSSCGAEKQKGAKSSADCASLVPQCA
# MrgX1 antagonist: human MrgX1 receptor antagonism, primary screen; 310,000 compounds, 1.3% hits; MRGX1-HEK293 calcium flux, Fluo-4, BAM8-22 antagonism; stronger effect = lower value; AID 588676; B-score at 10 µM;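 active = calcium-response B-score plate-corrected more than 3 library SD below zero, starting fluorescence within 5 deviations, no agonist response on first addition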;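 note: peak minus trough fluorescence over baseline after final BAM8-22 challenge near maximal dose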
# MrgX1 antag conf: human MrgX1 receptor antagonism, re-confirmation screen; shares compounds with MrgX1 antagonist; MrgX1-HEK293, BAM8-22 calcium flux, Fluo-4; stronger effect = lower value; remaining BAM8-22 calcium response % of control (stronger effect = lower value), % at 10 µM; 2,300 compounds, 19% hits; AID 602420;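 active = remaining agonist calcium response no higher than 100% minus 3 SD of agonist-only control wells, with starting fluorescence near control levels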;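 note: agonist BAM8-22 given at a near maximal EC90 to ECmax level; peak minus minimum fluorescence divided by baseline after agonist addition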
# HEK293 Ca flux: counter-screen for MrgX1 antagonists: effect in parental HEK293 cells. shares compounds with MrgX1 antagonist. Fluo-4 calcium fluorescence, FDSS. fluorescence ratio F(max-min)/F0 at 10 µM. 4,000 compounds, 2% hits;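 active = duplicate-averaged calcium fluorescence ratio at least three times the standard deviation of buffer wells, a nonspecific response in parental cells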
# HEK293 Ca counter: counter-screen for MrgX1 allosteric activators: effect in parental HEK293 cells | fluorescence ratio F(max-min)/F0 at 10 µM | shares compounds with MrgX1 antagonist | 4,000 compounds, 0.4% hits | AID 624114 | parental HEK293 calcium flux, Fluo-4 fluorescence ratio; stronger effect = higher value;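 active = calcium fluorescence ratio, averaged over duplicates, at least 3 SD of the buffer-well ratio, meaning a nonspecific response in receptor-free cells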;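 note: untransfected parental HEK293 lacking MrgX1 used as counterscreen for MrgX1 allosteric activators; fluorescence change taken during the second addition on a kinetic imager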
# HEK293 Ca cntr2: counter-screen for MrgX1 activators: effect in parental HEK293 cells | 4,000 compounds, 8.7% hits | AID 624115 | fluorescence ratio F(max-min)/F0 at 10 µM | shares compounds with MrgX1 antagonist | Fluo-4 calcium fluorescence (FDSS); stronger effect = higher value;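 active = calcium fluorescence ratio at least three times the spread of buffer wells, meaning a non-specific response in parental cells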
# Active calls of the source: *; i = inactive; . = no result shown.
SMILES,MrgX1 allo act,RGS4 pot,MrgX1 ag,RGS4 inh,MrgX1 antagonist,MrgX1 antag conf,HEK293 Ca flux,HEK293 Ca counter,HEK293 Ca cntr2
O=C1CCCC2=C1C(c1ccccc1)C1C(=O)c3ccccc3C1=N2 (configuration not stated),i,i,i,i,i,.,.,.,.
CC1(C)N=C(SCC(=O)Nc2ccc(Cl)cc2Cl)C(c2ccccc2)=N1,i,i,i,i,-6.98*,80.3%*,i,i,i
CC(NC(=O)Cn1cnnn1)C12CC3CC(CC(C3)C1)C2 (configuration not stated),i,i,i,i,-6.79*,i,i,i,i
CCOc1ccc(CNC(=O)c2ccc3c(c2)N(CC)CCS3)cc1,i,i,i,i,-6.6*,81.7%*,i,i,i
O=C(Oc1ccc(Cl)c2cccnc12)N1CCCCC1,i,i,i,i,-5.46*,i,i,i,i
COc1cc(OC)cc(C(=O)N2CCN(Cc3ccc4c(c3)OCO4)CC2)c1,i,i,i,i,i,.,.,.,.
CCn1cc(CN2CCC(n3nccc3NC(=O)CCOc3ccccc3)CC2)c(C)n1,i,i,i,i,i,.,.,.,.
Cc1cc2c(C)nc3ccccc3c2o1,i,i,i,i,-4.75*,i,i,i,i
Cc1ccc(C(=O)Nc2ccccc2C(=O)Nc2ccccn2)cc1Cl,i,i,i,i,i,.,.,.,.
COc1cc(OC)c(/C=N/n2c(C)nnc2C)c(OC)c1,i,i,i,i,-4.78*,i,i,i,i
Cc1ccc(N2C(=O)C(F)(F)C2c2ccccc2)cc1 (configuration not stated),i,i,i,i,i,.,.,.,.
CCCCn1c(N)c(N(CC(C)C)C(=O)CC2CCCCC2)c(=O)[nH]c1=O,i,i,i,i,i,.,.,.,.
Cc1ccc(C)c(NC(=O)CS(=O)(=O)c2cn(C)c3ccccc23)c1,i,i,i,i,-12.7*,i,i,i,i
COc1cc(S(=O)(=O)N2CCOCC2)ccc1NC(=O)CN1c2cccc3cccc(c23)S1(=O)=O,i,i,i,i,-8.38*,i,i,i,i
CNC(=O)COC(=O)c1nc(-n2nc(C)cc2C)ccc1Cl,i,i,i,i,-6.77*,i,i,i,i
O=c1[nH]c2ccccc2nc1/C=C/c1ccc(F)cc1,i,i,i,i,-7.97*,i,i,i,i
CCOC(=O)c1c(-c2ccc(OC)cc2)oc2cc(Br)c(O)cc12,i,i,i,i,i,.,.,.,.
Cc1ccc(S(=O)(=O)c2ccc(Cl)cc2)cc1S(=O)(=O)N(C)CC(=O)O,i,i,i,i,-5.93*,i,i,i,i
CC(NC(=S)NC1CCCCC1)c1ccc(C(C)(C)C)cc1 (configuration not stated),i,i,i,i,-6.82*,50.9%*,i,i,i
CCN(CC)C(=O)c1cn(CCC#N)nc1-c1ccc(F)cc1,i,i,i,i,i,.,.,.,.
COc1ccc(S(=O)(=O)n2ccc(C(C)Oc3ccc(-c4ccccc4)c(F)c3)n2)cc1 (configuration not stated),i,i,i,i,-6.63*,i,i,i,i
CCN(CC)S(=O)(=O)c1cc(NC(=O)CN2C(=O)NC3(CCCc4ccccc43)C2=O)ccc1C (configuration not stated),i,i,i,i,-6.07*,85.3%*,i,i,i
CSc1ccccc1NC(=O)CN(C1CCCCC1)S(C)(=O)=O,i,i,i,i,i,.,.,.,.
Cc1cccc(CC(=O)NCC2CCCCC2)c1,i,i,i,i,i,.,.,.,.
Nc1nnnn1/N=C/C(Br)=C/c1ccccc1,i,i,i,i,-5.11*,i,i,i,i
SMILES,MrgX1 allo act,RGS4 pot,MrgX1 ag,RGS4 inh,MrgX1 antagonist,MrgX1 antag conf,HEK293 Ca flux,HEK293 Ca counter,HEK293 Ca cntr2
O=C(Nc1cccc(C(=O)N2CCCCCC2)c1)c1ccco1,i,i,i,i,-4.7*,i,i,i,i
CC(C)C(=O)OC1CCS(=O)(=O)c2sccc21 (configuration not stated),i,i,i,i,i,.,.,.,.
CC(C)c1ccc(NC(=O)c2ccccc2NC(=O)C2CCCCC2C(=O)O)cc1 (configuration not stated),i,i,i,i,i,.,.,.,.
Cn1c(=O)c(=O)n(C)c2cc(S(=O)(=O)Nc3ccc4c(c3)OCCO4)ccc21,i,i,i,i,-5.86*,i,i,i,i
COc1ccc(C(=O)c2sc(Nc3ccccc3)nc2N)cc1OC,i,i,i,i,i,.,.,.,.
CCC(C)NC(=O)C1c2ccccc2C(=O)N1Cc1ccccc1OC (configuration not stated),i,i,i,i,i,.,.,.,.
COC(=O)c1cccc(S(=O)(=O)N2CCCC2)c1,i,i,i,i,-5.86*,i,i,i,i
O=C(CC(=O)Nc1nc(C23CC4CC(CC(C4)C2)C3)cs1)NCCO,i,i,i,i,-5.69*,65.3%*,i,i,i
NC(=S)Nc1cc2ccccc2c2ccccc12,i,i,i,i,-4.77*,i,i,i,i
CCOC(=O)N1CCC(N2CCN(c3cc(C)ccc3C)CC2)CC1,i,i,i,i,-8.8*,i,i,i,i
Cc1nc(NCc2ccccn2)c2c3c(sc2n1)CCCC3,i,i,i,i,-5.23*,i,i,i,i
CCOc1cnc(-c2ccc(OC)cc2)o1,i,i,i,i,-4.6*,i,i,i,i
CCc1ccc(N(CC(=O)NC(C)(C)C)C(=O)CCC(=O)Nc2ccccn2)cc1,i,i,i,i,i,.,.,.,.
Nc1ccc2c3c(cccc13)CC2,i,i,i,i,-7.46*,84.6%*,i,i,i

# Assay outcomes from PubChem.
